Reference: ChEMBL document CHEMBL5104108, “Concise synthesis and biological activity evaluation of novel pyrazinyl-aryl urea derivatives against several cancer cell lines, which can especially induce T24 apoptotic and necroptotic cell death” (RSC Med Chem, 2022)
pIC50: −log10 of the molar value. Activity calls are given as the source filed them. The calls are words filed in the database; no cut-off is given here.

Tests used:
HepG2 = assay: Antiproliferative activity against human HepG2 cells measured after 48 hrs by MTT assay; assay type: functional, cell-based; conditions: HepG2, 48 h
Summary of the method: (§1)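 Cells seeded 5 × 10^3 per well, grown overnight at 37 °C, then exposed to compound at final 1–40 μM (1, 2.5, 5, 7.5, 10, 12.5, 15, 20, 30, 40 μM) for the stated period. MTT added, 4 h at 37 °C, formazan dissolved in DMSO, absorbance read. IC50 = concentration killing 50% of cells relative to untreated control; mean ± S.D. of four independent experiments.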

MGC-803 = assay: Antiproliferative activity against human MGC-803 cells measured after 48 hrs by MTT assay; assay type: functional, cell-based; conditions: MGC-803, 48 h; summary of the method: as §1
T-24 [1] = assay: Antiproliferative activity against human T24 cells measured after 48 hrs by MTT assay; assay type: functional, cell-based; conditions: T-24, 48 h; summary of the method: as §1
[2] = Antiproliferative activity against human HCV-29 cells measured after 48 hrs by MTT assay; assay type: functional, cell-based; conditions: HCV-29, 48 h; summary of the method: as §1
[3] = Selectivity index, ratio IC50 for antiproliferative activity against human HCV-29 cells over IC50 for antiproliferative activity against human T24 cells; assay type: toxicity, cell-based; conditions: HCV-29 cells versus T24 cells
Summary of the method: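 MTT assay, 48 h exposure at final 1–40 μM in T24 and normal bladder epithelial HCV29 cells (5 × 10^3/well, seeded overnight, 37 °C). MTT added for 4 h and formazan dissolved in DMSO. IC50 taken relative to untreated control, four parallel samples. SI = IC50(HCV29)/IC50(T24).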

T-24 [4] = assay: Down-regulation of RIPK1 expression in human T24 cells at 7.5 to 10 uM measured after 16 hrs by Western blot analysis; assay type: functional, cell-based; conditions: dose 7.5-10 µM
Summary of the method: (§2)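 T24 cells co-incubated 16 h with or without Nec-1 (60 μM). Lysates quantified by BCA, 40 μg protein resolved by SDS-PAGE, transferred to PVDF, probed with primary and peroxidase-conjugated secondary antibodies, detected by ECL. Band gray values normalized to β-actin loading control.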

T-24 [5] = assay: Down-regulation of RIPK2 expression in human T24 cells at 7.5 to 10 uM measured after 16 hrs by Western blot analysis; assay type: functional, cell-based; conditions: dose 7.5-10 µM; summary of the method: as §2
T-24 [6] = assay: Down-regulation of RIPK3 expression in human T24 cells at 7.5 to 10 uM measured after 16 hrs by Western blot analysis; assay type: functional, cell-based; conditions: dose 7.5-10 µM; summary of the method: as §2
T-24 [7] = assay: Down-regulation of MLKL expression in human T24 cells at 7.5 to 10 uM measured after 16 hrs by Western blot analysis; assay type: functional, cell-based; conditions: dose 7.5-10 µM; summary of the method: as §2
T-24 [8] = assay: Down-regulation of p-RIPK1 expression in human T24 cells at 7.5 to 10 uM measured after 16 hrs by Western blot analysis; assay type: functional, cell-based; conditions: dose 7.5-10 µM; summary of the method: as §2
T-24 [9] = assay: Down-regulation of p-RIPK3 expression in human T24 cells at 7.5 to 10 uM measured after 16 hrs by Western blot analysis; assay type: functional, cell-based; conditions: dose 7.5-10 µM; summary of the method: as §2
T-24 [10] = assay: Down-regulation of p-MLKL expression in human T24 cells at 7.5 to 10 uM measured after 16 hrs by Western blot analysis; assay type: functional, cell-based; conditions: dose 7.5-10 µM; summary of the method: as §2
[11] = Cmax in Sprague-Dawley rat at 12 mg/kg, IG measured HPLC analysis; assay type: ADME, organism-based; parameters: dose 12 mg/kg, route ig; conditions: in vivo, po
[12] = Tmax in Sprague-Dawley rat at 12 mg/kg, IG measured HPLC analysis; assay type: ADME, organism-based; conditions: in vivo, po
Summary of the method: (§3)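 Fasted (12 h) male-unspecified Sprague-Dawley rats (250 ± 20 g), n = 6 per group. Single intragastric dose of suspension (2 mg mL−1 in Tween 80/0.9% NaCl 1.5:5 v/v). Orbital blood drawn at 0.5–48 h and plasma assayed by reversed-phase C18 HPLC-UV. One-compartment fit, weight 1.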

[13] = AUC (0 to 48 hrs) in Sprague-Dawley rat at 12 mg/kg, IG measured HPLC analysis; assay type: ADME, organism-based; parameters: time < 48 hr, dose 12 mg/kg, route ig; conditions: in vivo, po
[14] = AUMC in Sprague-Dawley rat at 12 mg/kg, IG measured HPLC analysis; assay type: ADME, organism-based; conditions: in vivo, po
[15] = Absorption rate constant in Sprague-Dawley rat at 12 mg/kg, IG measured HPLC analysis; assay type: ADME, organism-based; conditions: in vivo, po
[16] = Clearance in Sprague-Dawley rat at 12 mg/kg, IG measured HPLC analysis; assay type: ADME, organism-based; conditions: in vivo, po
[17] = Half-life in Sprague-Dawley rat at 12 mg/kg, IG measured HPLC analysis; assay type: ADME, organism-based; conditions: in vivo, po
[18] = MRT (0 to 48 hrs) in Sprague-Dawley rat at 12 mg/kg, IG measured HPLC analysis; assay type: ADME, organism-based; conditions: in vivo, po; summary of the method: as §3

Row | SMILES | pIC50 (HepG2) | pIC50 (MGC-803) | pIC50 (T-24 [1]) | pIC50 [2] | SI [3] | other results
1 | O=C(Nc1cccc(CNc2nccnc2Cl)c1)Nc1ccc(Cl)cc1Br | 5.17 | 5.13 | 5.18 | 4.62 | 3.61 | 
2 | O=C(Nc1cccc(Cl)c1)Nc1cccc(CNc2nccnc2Cl)c1 | 5.04 | 5.27 | 5.17 | 4.67 | 3.14 | 
3 | CC(C)(C)c1ccc(NC(=O)Nc2cccc(CNc3nccnc3Cl)c2)cc1 | 5.12 | 5.32 | 5.22 | 4.82 | 2.54 | 
4 | O=C(Nc1cccc(CNc2nccnc2Cl)c1)NC1CCCCC1 | < 4.40 | < 4.40 | < 4.40 | < 4.40 |  | 
5 | O=C(Nc1ccccc1)Nc1cccc(CNc2nccnc2Cl)c1 | 4.81 | 4.79 | 4.70 | 4.44 | 1.83 | 
6 | Cc1ccc(NC(=O)Nc2cccc(CNc3nccnc3Cl)c2)cc1 | 4.94 | 4.92 | 5.01 | 4.70 | 2.05 | 
7 | O=C(Nc1cccc(CNc2nccnc2Cl)c1)NC1CCCC1 | 4.73 | 4.63 | < 4.40 | < 4.40 |  | 
8 | Cc1ccc(NC(=O)Nc2cccc(CNc3nccnc3Cl)c2)c(C)c1 | 5.03 | 5.00 | 5.03 | 4.62 | 2.58 | 
9 | CS(=O)(=O)c1ccc(NC(=O)Nc2cccc(CNc3nccnc3Cl)c2)cc1 | 4.82 | 4.91 | 4.53 | < 4.40 |  | 
10 | COc1ccc(NC(=O)Nc2cccc(CNc3nccnc3Cl)c2)cc1 | 4.92 | 5.03 | 5.01 | 4.68 | 2.13 | 
11 | O=C(Nc1ccc(Cl)cc1)Nc1cccc(CNc2nccnc2Cl)c1 | 5.08 | 5.30 | 5.26 | 4.71 | 3.54 | 
12 | CCc1ccccc1NC(=O)Nc1cccc(CNc2nccnc2Cl)c1 | 5.10 | 5.03 | 5.06 | 4.79 | 1.88 | 
13 | CNC(=O)c1cc(Oc2ccc(NC(=O)Nc3ccc(Cl)c(C(F)(F)F)c3)c(F)c2)ccn1 [REGORAFENIB] | 4.98 | 5.02 | 5.22 | 4.89 | 2.16 | Activity (T-24 [4]): Active; Activity (T-24 [5]): Active; Activity (T-24 [6]): Active; Activity (T-24 [7]): Active; Activity (T-24 [8]): Active; Activity (T-24 [9]): Active; Activity (T-24 [10]): Active; Cmax [11]: 3100 ng/mL; Tmax [12]: 8.07 h; AUC(0-t) at 48 h [13]: 50700 ng·h/mL; AUMC [14]: 737185 hr2.ng/ml; Ka [15]: 0.138 h⁻¹; CL/F [16]: 0.986 mL/min; half-life [17]: 5.06 h; MRT last [18]: 7.29 h
14 | Cc1ccccc1NC(=O)Nc1cccc(CNc2nccnc2Cl)c1 | 4.82 | 4.85 | 4.87 | 4.47 | 2.47 | 
15 | O=C(Nc1cccc(CNc2nccnc2Cl)c1)Nc1ccccc1Cl | 5.07 | 5.15 | 5.18 | 4.55 | 4.21 | 
16 | O=C(Nc1cccc(CNc2nccnc2Cl)c1)Nc1cccc(C(F)(F)F)c1 | 5.21 | 5.14 | 5.29 | 4.54 | 5.64 | 
17 | O=C(Nc1cccc(CNc2nccnc2Cl)c1)Nc1ccc(Cl)c(Cl)c1 | 5.21 | 5.30 | 5.28 | 4.57 | 5.22 | 
18 | CN(C)c1ccc(NC(=O)Nc2cccc(CNc3nccnc3Cl)c2)cc1 | < 4.40 | 4.94 | 4.69 | < 4.40 |  | 
19 | Cc1cccc(NC(=O)Nc2cccc(CNc3nccnc3Cl)c2)c1 | 4.95 | 4.84 | 5.02 | 4.55 | 2.96 | 
20 | O=C(Nc1cccc(CNc2nccnc2Cl)c1)Nc1ccccc1F | 4.98 | 5.19 | 5.13 | 4.60 | 3.37 | 
21 | CCc1cccc(CC)c1NC(=O)Nc1cccc(CNc2nccnc2Cl)c1 | 4.97 | 5.21 | 5.19 | 4.73 |  | 
22 | O=C(Nc1cccc(CNc2nccnc2Cl)c1)Nc1ccc(Cl)cc1Cl | 5.14 | 5.19 | 5.24 | 4.60 | 4.42 | 
23 | COc1ccccc1NC(=O)Nc1cccc(CNc2nccnc2Cl)c1 | 4.86 | 4.91 | 4.98 | 4.74 | 1.74 | 
24 | CCOc1ccc(NC(=O)Nc2cccc(CNc3nccnc3Cl)c2)cc1 | 5.15 | 5.14 | 5.04 | 4.52 | 3.36 | 
25 | Cc1ccc(NC(=O)Nc2cccc(CNc3nccnc3Cl)c2)cc1Cl | 4.95 | 4.76 | 5.13 | 4.67 | 2.91 | 
26 | O=C(Nc1cccc(CNc2nccnc2Cl)c1)Nc1cccc2ccccc12 | < 4.40 | 4.49 | < 4.40 | < 4.40 |  | 
27 | O=C(Nc1cccc(CNc2nccnc2Cl)c1)Nc1ccc(F)c(Cl)c1 | 5.17 | 5.30 | 5.30 | 4.61 | 4.94 | 
28 | Cc1ccc(NC(=O)Nc2cccc(CNc3nccnc3Cl)c2)cc1C | 4.97 | 5.01 | 5.05 | 4.89 | 1.43 | 
29 | Nc1ccn([C@@H]2O[C@H](CO)[C@@H](O)C2(F)F)c(=O)n1 [GEMCITABINE] |  |  |  | 4.67 | 2.12 | 
